Measured values: PMC10634270 (ACS Omega, 2023)

Key:
HeLa wt cells = experiment: Cell viability MTT assay on HeLa wt cells; format: cell-based, human; conditions: for cytotoxicity against HeLa cells (in words): either human cell line
Hs27 fibroblasts = experiment: Cell viability MTT assay on Hs27 fibroblasts; format: cell-based, human; conditions: for cytotoxicity against Hs27 fibroblasts (in words): either human cell line
In short: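 In vitro viability screen on Hs27 human fibroblasts, the same cells that serve as hosts in the parasite proliferation assay. IC50 is reported with confidence intervals.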

[1] = Antioxidant ABTS decolorization assay; conditions: relative to ascorbic acid
In short: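 Antioxidant capacity is read as ABTS radical decolorization. It is expressed relative to ascorbic acid as ascorbic acid equivalents in mol mol–1. Values are given with standard deviation.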

[2] = Stability experiments in DMSO; format: physicochemical; conditions: up to 40 °C, over 24 h

Compound	cytotoxicity against HeLa cells (in words) (HeLa wt cells)	cytotoxicity against Hs27 fibroblasts (in words) (Hs27 fibroblasts)	ascorbic acid equivalent antioxidant capacity (AEAC) [1]	further results
COc1cc(C)cc2oc(-c3ccc(C(F)(F)F)cc3)cc(=O)c12 [8ad, 5-Methoxy-7-methyl-2-(4-(trifluoromethyl)phenyl)-4H-chromen-4-one]	noncytotoxic	noncytotoxic		
COc1cc(OC)c2c(=O)cc(-c3ccc(C(F)(F)F)cc3)oc2c1 [8bd, 5,7-Dimethoxy-2-(4-(trifluoromethyl)phenyl)-4H-chromen-4-one]	noncytotoxic	noncytotoxic		
COc1ccc(-c2cc(=O)c3c(OC)cc(C)c(-c4c(C)cc(OC)c5c(=O)cc(-c6ccc(OC)cc6)oc45)c3o2)cc1 [9aa, rac-5,5′-Dimethoxy-2,2′-bis(4-methoxyphenyl)-7,7′-dimethyl-4H,4′H-[8,8′-bichromene]-4,4′-dione]			0.25 equiv ascorbic acid [mol mol^–1]	
COc1cc(C)c(-c2c(C)cc(OC)c3c(=O)cc(-c4ccc(N(C)C)cc4)oc23)c2oc(-c3ccc(N(C)C)cc3)cc(=O)c12 [9ac, rac-2,2′-Bis(4-(dimethylamino)phenyl)-5,5′-dimethoxy-7,7′-dimethyl-4H,4′H-[8,8′-bichromene]-4,4′-dione]			0.197 equiv ascorbic acid [mol mol^–	stability in DMSO [2]: stable
COc1cc(C)c(-c2c(C)cc(OC)c3c(=O)cc(-c4ccc(C(F)(F)F)cc4)oc23)c2oc(-c3ccc(C(F)(F)F)cc3)cc(=O)c12 [9ad, rac-5,5′-Dimethoxy-7,7′-dimethyl-2,2′-bis(4-(trifluoromethyl)phenyl)-4H,4′H-[8,8′-bichromene]-4,4′-dione]	noncytotoxic	noncytotoxic		
COc1cc(OC)c2c(=O)cc(-c3ccc(C(F)(F)F)cc3)oc2c1-c1c(OC)cc(OC)c2c(=O)cc(-c3ccc(C(F)(F)F)cc3)oc12 [9bd, rac-5,5′,7,7′-Tetramethoxy-2,2′-bis(4-(trifluoromethyl)phenyl)-4H,4′H-[8,8′-bichromene]-4,4′-dione]	noncytotoxic	noncytotoxic		
Cc1cc(O)c2c(=O)cc(-c3ccc(N(C)C)cc3)oc2c1-c1c(C)cc(O)c2c(=O)cc(-c3ccc(N(C)C)cc3)oc12 [compound 11, rac-2,2′-Bis(4-(dimethylamino)phenyl)-5,5′-dihydroxy-7,7′-dimethyl-4H,4′H-[8,8′-bichromene]-4,4′-dione]			0.037 equiv ascorbic acid [mol mol^–	IC50 (HeLa wt cells; Homo sapiens, HeLa, 48 h, read-out: IC50 (HeLa)): > 100 µM; IC50 (Hs27 fibroblasts; Homo sapiens, HS27, 24 h, read-out: IC50 (Hs27)): > 200 µM
